Data from ChEMBL document CHEMBL4513216, “Probing the Open Global Health Chemical Diversity Library for Multistage-Active Starting Points for Next-Generation Antimalarials” (ACS Infect Dis, 2020).

Test: Toxicity liver stage against HepG2, at 10uM
Format: cell-based
Parameters: test concentration 10 uM, cell line HepG2-A16-CD81EGFP
Conditions: human, HepG2-A16-CD81EGFP cells; read-out: INHIBITION
Summary of the method: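 Uninfected HepG2-A16-CD81EGFP cells, 3 × 10^3 per well, 1536-well, plated on prespotted compound at 10 μM final, parasite-free screening media added to match infected plates; puromycin 10 μM positive, DMSO 0.5% negative; run in parallel with 48 h PbLuc assay at 37 °C, 5% CO2; viability by CellTiter-Glo luminescence, normalized to controls.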

Row | Compound | cytotoxicity at 10 µM [%]
1 | Cc1ccc(S(=O)(=O)N2CCN(CCC#N)CC2)s1 | -10.8
2 | CN(C)[C@@H]1CO[C@H](CNC(=O)Nc2ccccc2)[C@H]1O | -0.713
3 | CN1CCC[C@H]1c1nc(-c2cncnc2N)no1 | 2.6
4 | CNC(=O)[C@@H]1[C@H]2CNCCN2C[C@H]1c1ccccc1 | 3.28
5 | C/C(NC(=O)c1ccco1)=C1/C(=O)C[C@@H]2[C@H]1C2(C)C | 2.41
6 | Cn1ccc2cc(C(=O)Nc3nc[nH]n3)ccc21 | 1.69
7 | CN1C(=O)C(C)(C)COc2ccc(NS(=O)(=O)Cc3ccccc3)cc21 | 8.2
8 | O=C(CC1CSc2nccc(=O)n21)NCc1cc(-c2ccco2)on1 (configuration not stated) | -11.3
9 | O=C(CSC1=NS(=O)(=O)c2cc(Cl)ccc2N1)c1ccccc1 | 13.6
10 | CNC(=O)C1CCCN(c2nc3c(-c4ccccc4)csc3c(=O)[nH]2)C1 (configuration not stated) | -1.03
11 | CN(C)S(=O)(=O)NCCn1nc(-c2ccccc2)n(C)c1=O | -2.17
12 | O=C(N[C@@H]1CN(c2ncccn2)[C@@H]2CCCO[C@@H]21)c1cscn1 | -142
13 | CNC(=O)N1CC[C@H]2N(C)CC[C@@]2(C(=O)Nc2ccccc2)CC1 | -17.2
14 | Cn1ncc2c1C(COCC1CC1)CN(Cc1nccs1)C2 (configuration not stated) | 4.49
15 | Cc1ccc(F)cc1NC(=O)c1[nH]ncc1Br | 15.7
16 | O=C(c1nn[nH]c1Nc1ccc(Cl)cc1)N1CCSCC1 | 4.67
17 | Cc1ncc2c(n1)CCCC2NC(=O)c1ccccc1C(=O)O (configuration not stated) | -11.7
18 | Cc1cc(N2CCCN(c3ccnc(C)c3)CC2)ccn1 | -0.943
19 | O=C(COCc1nc(-c2ccncc2)no1)NC1CCCCC1 | -8.19
20 | CN(Cc1ncc(-c2ccccc2C(=O)O)s1)c1ncccn1 | 1.69
21 | Cc1noc(-c2cnc(NC(C)C)nc2-c2ccco2)c1C | -0.275
22 | c1ccc(OCCN2CCC(c3cnccn3)CC2)cc1 | 7.56
23 | O=C(c1cc[nH]n1)N1CCCC1c1cncc(CN2CCOCC2)n1 (configuration not stated) | 9.31

Row | Compound | cytotoxicity at 10 µM [%]
24 | NC(=O)c1cn[nH]c1C1CCCN1C(=O)c1ccccn1 (configuration not stated) | 0.893
25 | COc1ccc2[nH]cc(C(=O)N3C[C@@H](O)[C@H](N4CCCC4)C3)c2c1 | 2.35
26 | CCn1cc(S(=O)(=O)Nc2nc3c(s2)CC(C)CC3)cn1 (configuration not stated) | 9.88
27 | O=C(Cc1ccn[nH]1)N1CCc2cc(Br)sc2C1 | 4.42
28 | CSc1cc2c(cc1NC(=O)N(C)Cc1ccncc1)OCCO2 | 11.4
29 | O=S(=O)(Cc1cccc(F)c1)Nc1cc(Cl)ccn1 | -8.69
30 | COc1ccc(CNC(=O)c2ccc(=O)n(C)c2)cc1C | 2.31
31 | CNC(=O)Cc1noc(-c2cc3c(s2)CCCCCC3)n1 | 3.76
32 | Cc1nc(CN(C)C(=O)CNC(=O)c2ccc(C#N)cc2)cs1 | 12.5
33 | CC(c1nc(C2CC2)no1)N1CCN(CCS(C)(=O)=O)CC1 (configuration not stated) | 7.41
34 | N#CCc1ccc(NC(=O)N[C@H](CO)Cc2ccc(O)cc2)cc1 | -1.8
35 | CCc1nc2n(n1)CC(NCc1nc3ccccc3o1)CC2 (configuration not stated) | 12.4
36 | CN(c1ccc(F)c(F)c1)S(=O)(=O)c1cc2c(c(C(=O)O)c1)OCCO2 | -5.38
37 | Cn1ncc2c(N3CCC(CC(=O)N4CCCC4)CC3)ncnc21 | 4.19
38 | Cn1c(=O)ccn(CC(=O)Nc2cccnc2)c1=O | -1.58
39 | Cc1nn(C)c2ncc(S(=O)(=O)N3CCCN4CCCC4C3)cc12 (configuration not stated) | -0.334
40 | NC(=O)[C@@H]1Cc2ccccc2CN1CCc1cccs1 | 0.436
41 | C=C(C)CN1CCCC(CNS(C)(=O)=O)C1 (configuration not stated) | 5.63
42 | CCn1cnnc1C1CCN(C(=O)c2ccc3c(c2)nnn3C)CC1 | 10.9
43 | O=C(NCCNc1ncccn1)N1CCCC1c1ccncc1 (configuration not stated) | -4.65
44 | COCCNC(=O)NCCc1cccc(OC)c1O | 9.31
45 | CN(C)C(CNC(=O)c1nc(N2CCOCC2)ncc1Cl)c1cccs1 (configuration not stated) | 8.26
46 | Cc1ncsc1CCN1CCN(C(=O)c2ccc(=O)[nH]c2)CC1 | 4.38

Row | Compound | cytotoxicity at 10 µM [%]
47 | COCC(C)N(C)C(=O)c1ccc2nncn2c1 (configuration not stated) | -1.37
48 | Cc1ccccc1C1(CN)CCCCC1 | 2.29
49 | CN1CCC(NC(=O)Nc2ccc(Br)c(F)c2)C1=O (configuration not stated) | -147
50 | CC(C)(O)CN1CCN(C(=O)COC2CCCC2)CC1 | 1.46
51 | CCN1CCN(c2ccc(C(=O)NCc3cc(C)no3)cc2F)CC1 | 11.2
52 | CN(C)c1ccc(CN(CC2CCCO2)C(=O)c2csnn2)cc1 (configuration not stated) | -1.59
53 | CNC(=O)NC(=O)C(C)N1CCN(c2ccc(C#N)cc2F)CC1 (configuration not stated) | 2.83
54 | CC(C)N(CC(N)=O)CC(=O)N(C1=CCCCC1)C1CC1 | -0.429
55 | CCCN(C)c1ccc(C(=O)NCc2ccnc(C)n2)cc1 | 6.6
56 | Cc1nc2ncnn2c(C)c1CCC(=O)Nc1cccn(C)c1=O | -9.59
57 | O=C(NCCc1cccc(O)c1)NC1CCN(c2ccccc2)C1=O (configuration not stated) | 5.68
58 | COc1ccnc(N2CCN(C(=O)CCc3nccs3)CC2)n1 | -8.97
59 | Cc1noc(C)c1CNC(=O)N1CCC(CO)CC1 | -8.08
60 | O=C(c1ccc(Br)o1)N1CCCC(n2cncn2)C1 (configuration not stated) | -3.22
61 | NC(=O)CSCCC(=O)N1CCCC1c1ccsc1 (configuration not stated) | -13.6
62 | Cc1nccn1-c1cc(CNC(=O)c2ccccn2)ccn1 | -11.5
63 | CCCN(CC)C(=O)c1cc2c(c3ccccc3n2C)n1C(=O)N(C)C | -4.89
64 | c1ccc(Cc2noc(-c3ccc(NCC4COCCO4)nc3)n2)cc1 (configuration not stated) | 6.42
65 | CN1CC2(CCN(C(=O)c3cccc(-n4cccn4)c3)CC2)OC1=O | 4.5
66 | COc1ccccc1CN(Cc1cccnc1)Cc1c[nH]c(C)n1 | 6.43
67 | CCN(CCN1CCCCCC1)C(=O)c1cnc(-c2cccnc2)nc1 | 11.4
68 | N#Cc1cccc(NC2CC(=O)N(CCc3ccc(F)cc3)C2)n1 (configuration not stated) | -118
69 | CC1CCCCN1CCN(C)C(=O)c1cc(CN2CCC(O)CC2)on1 (configuration not stated) | 1.14

Row | Compound | cytotoxicity at 10 µM [%]
70 | COc1ccccc1CN(Cc1cccc(C)c1)C(=O)[C@@H](N)CC(=O)O | -47.7
71 | COCC(=O)N1CCCN(c2ncnc3c2CCNCC3)CC1 | 8.93
72 | CC(C)CN1CC2(CCN(C(=O)C3CSC(C)(C)C(=O)N3)CC2)CC1=O (configuration not stated) | 4.79
73 | O=C(COc1ccc(F)cc1F)N1CCOCC(O)(CN2CCCC2)C1 (configuration not stated) | 0.678
74 | CC(c1ccon1)N(C)C(=O)C1CCN(CC(N)=O)CC1 (configuration not stated) | -4.83
75 | CC(C)N1CCC(CN2CCn3nc(CNC(=O)N(C)C)cc3C2)CC1 | 1.09
76 | CN(C)Cc1nnc(C(=O)N(C)Cc2ccc(F)cc2)o1 | 0.624
77 | Cc1cccc(OCC2CCCN(C(=O)CN(C)C3CCNCC3)C2)c1 (configuration not stated) | -8.4
78 | CC(C)CN(C)Cc1c[nH]nc1-c1ccc(F)cc1F | 2.38
79 | COCCC1(CO)CCCN(C(=O)c2cc(C#N)c(=O)[nH]c2C)C1 (configuration not stated) | -37.7
80 | CCOc1ccc(C(=O)CCC(=O)N(C)Cc2noc(C)n2)cc1C | -4.34
81 | O=C(NCc1cc2n(n1)CCCN(Cc1ccc(CO)o1)C2)C1CCC1 | 5.46
82 | O=C(Nc1ccc2ncsc2c1)N1CCCN([C@H]2COC[C@@H]2O)CC1 | -53.6
83 | COc1ncc(C(=O)N2CCC3(CC2)C(=O)Nc2ccccc23)cn1 | -140
84 | Cn1nc(C(=O)N2CCCCC2c2nc3cc(F)ccc3[nH]2)ccc1=O (configuration not stated) | -18.2
85 | CSc1ccc(S(=O)(=O)N2CCCCC2CCNC(C)=O)cc1 (configuration not stated) | -9.61
86 | Cc1cc2c(cc1C(=O)N1CC[C@H](CO)[C@@H](O)C1)OCCO2 | -10.8
87 | O=C(Cc1ccc2c(c1)OCO2)N1CCCN(c2ccccc2)CC1 | -2.84
88 | O=C(c1cccc(S(=O)(=O)NCCCc2ncc[nH]2)c1)N1CCOCC1 | -11.4
89 | Cc1nn(C)c(C)c1C1CCCN1Cc1nc(-c2ccccn2)no1 (configuration not stated) | -5.29
90 | Cc1ccc(CC(=O)N(CC2CN(C)CCO2)c2nccs2)cn1 (configuration not stated) | -9.89
91 | Cc1csc(N2CCN(CC(=O)Nc3cccnc3)CC2C)n1 (configuration not stated) | 14.1
92 | COc1ccc(Cl)cc1NCc1cc(C)on1 | -7.13

Row | Compound | cytotoxicity at 10 µM [%]
93 | CCc1ocnc1C(=O)N1CCCC(n2nc(C)nc2C)C1 (configuration not stated) | -11.5
94 | Cc1cc(C2CCCN(CCCS(C)(=O)=O)C2)n[nH]1 (configuration not stated) | -13.2
95 | Cc1cc(C2CCCN(CCNS(=O)(=O)c3ccccc3)C2)n[nH]1 (configuration not stated) | -28.5
96 | Fc1cccc(-c2nc(CN3CCCC(Cn4cncn4)C3)co2)c1 (configuration not stated) | -12.5
97 | CCOc1ncccc1NC(=O)C1CCS(=O)(=O)C1 (configuration not stated) | -16.7
98 | CC(NC(=O)NCCCn1cncn1)c1ccccc1F (configuration not stated) | -13.3
99 | Cc1cccc(-c2nc(C)nn2CC(=O)NCC(C)C)c1 | -27.9
100 | CCc1csc(C2CCCN(C(=O)c3cc(Cl)c[nH]3)C2)n1 (configuration not stated) | -9.83
101 | Cc1cnn(CC2CN(CC(=O)N(C)c3nccs3)CCO2)c1 (configuration not stated) | 0.385
102 | Cc1cc(C(=O)N2CCc3nnc(N)cc3C2)c(C)n1-c1cccnc1 | -1.25
103 | COC(=O)C(c1cc(F)ccc1F)N(C)C(=O)c1ccnc(C)n1 (configuration not stated) | -0.337
104 | O=C(CCc1nccs1)N1CCN(c2ccc(Br)cn2)CC1 | -2.65
105 | CCNC(=O)N1CCCC(c2noc(CC)n2)C1 (configuration not stated) | -2.45
106 | CCn1cc(CN2CCCN(C(=O)C3=NN(C)C(=O)CC3)CC2)cn1 | 3.54
107 | COc1cccc(Nc2nc(C3CCCNC3)c3sc(C)c(C)n23)c1 (configuration not stated) | -4.93
108 | Cc1nc(C)c(C(=O)N2Cc3ccccc3OCC2CN(C)C)o1 (configuration not stated) | 2.2
109 | COCC1Cn2nnc(-c3cnn(C)c3)c2CN1Cc1ccco1 (configuration not stated) | -9.44
110 | COCC1Cn2nnc(-c3cnn(C)c3)c2CN1Cc1ccc(C)s1 (configuration not stated) | -10.5
111 | CN(C)CCN1CCCC12CCN(C(=O)c1cccnc1)CC2 | 4.68
112 | CN1CCN(Cc2cn3c(n2)CN(C(=O)N2CCOCC2)CC3)CC1 | -18.3
